According to ChEMBL document CHEMBL1157655, “Design and synthesis of novel series of pyrrole based chemotypes and their evaluation as selective aldose reductase inhibitors. A case of bioisosterism between a carboxylic acid moiety and that of a tetrazole” (Bioorg Med Chem, 2010):

Columns and labels:
[1] = biological target: Aldo-keto reductase family 1 member B1 (Rattus norvegicus, UniProt P07943); experiment: Inhibition of aldose reductase in Fischer-344 rat lens homogenate by spectrometric analysis
[2] = biological target: T1, Aldo-keto reductase family 1 member A1 (Rattus norvegicus) (UniProt P51635); experiment: Inhibition of rat kidney aldehyde reductase at 0.1 mM after 20 mins by spectrometric analysis
T1 sequence (whole entry): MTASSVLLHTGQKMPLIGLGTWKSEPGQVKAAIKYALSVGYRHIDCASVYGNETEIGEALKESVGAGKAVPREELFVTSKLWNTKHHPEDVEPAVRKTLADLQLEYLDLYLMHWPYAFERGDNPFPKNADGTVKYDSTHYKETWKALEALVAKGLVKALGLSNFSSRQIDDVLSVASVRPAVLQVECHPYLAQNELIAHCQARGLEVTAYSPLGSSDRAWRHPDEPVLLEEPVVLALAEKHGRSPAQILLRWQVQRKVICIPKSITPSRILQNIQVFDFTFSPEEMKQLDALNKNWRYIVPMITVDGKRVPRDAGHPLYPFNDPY

[3] = test system: Radical scavenging activity; experiment: Antioxidant activity assessed as DPPH radical scavenging activity at 0.2 mM; format: functional
In short: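 Compounds in absolute ethanol added to an equal volume of ethanolic DPPH to give final 0.2–0.0125 mM compound and 0.2 mM DPPH. Continual absorbance decrease at 517 nm followed. Trolox reference. Triplicate.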

[4] = Antioxidant activity against AAPH-induced lipid peroxidation in unilamellar DOPC liposomes after 80 mins by thiocyanate reagent method; format: functional
In short: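 DOPC unilamellar liposomes (final 0.8 mM, phosphate buffer 20 mM pH 7.4) incubated with test compound (10–300 µM range stated) and AAPH (final 10 mM) at 50 °C for 80 min. Aliquots extracted with ice-cold CHCl3/MeOH (2:1) containing BHT. Lipid hydroperoxide determined by thiocyanate method, absorbance at 500 nm, quantified against cumene hydroperoxide calibration curve. Triplicate.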

[5] = biological target: Aldo-keto reductase family 1 member B1 (Rattus norvegicus) (UniProt P07943); experiment: Inhibition of aldose reductase in Fischer-344 rat lens homogenate at 0.1 mM by spectrometric analysis

Row | Compound | IC50 [1] [µM] | inhibition [2] [%] | Activity [3] [%] | IC50 [4] [µM] | inhibition [5] [%]
1 | O=C(O)CCCn1ccc(C(=O)c2ccccc2)c1 | 6.04 | 22 | – | – | –
2 | O=C(O)CCn1ccc(C(=O)c2ccccc2)c1 | 9.7 | 20 | – | – | –
3 | O=C(c1ccccc1)c1ccn(-c2nn[nH]n2)c1 | 18 | 18 | 10 | > 300 | –
4 | O=C(c1ccccc1)c1ccn(Cc2nn[nH]n2)c1 | – | 23 | – | – | 40
5 | Cc1c(C)c2c(c(C)c1O)CCC(C)(C(=O)O)O2 (stereo not drawn) [TROLOX] | – | – | 98 | 93.5 | –
6 | O=C(O)Cn1ccc(C(=O)c2ccccc2)c1 | – | 34 | 10 | > 300 | –
7 | O=C(c1ccccc1)c1cccn1-c1nn[nH]n1 | 20 | 18 | 10 | > 300 | –
8 | O=C(c1ccccc1)c1ccn(CCCc2nn[nH]n2)c1 | – | 35 | – | – | 41
9 | O=C(c1ccccc1)c1ccn(CCc2nn[nH]n2)c1 | – | 41 | – | – | 6
